According to ChEMBL document CHEMBL1154534, “Ultrasound promoted synthesis of 2-imidazolines in water: a greener approach toward monoamine oxidase inhibitors” (Bioorg Med Chem Lett, 2009):

Legend:
Rattus norvegicus [1] = species on record: Rattus norvegicus; experiment: Selectivity index, ratio of Ki rat for MAOA to Ki for rat MAOB
[2] = molecular target: T1, Amine oxidase [flavin-containing] B (Rattus norvegicus, UniProt P19643); experiment: Binding affinity to MAOB imidazoline binding site in rat brain mitochondrial homogenate assessed as 4-hydroxyquinoline production by spectrophotometry; format: tissue-based
T1 sequence (P19643 whole entry): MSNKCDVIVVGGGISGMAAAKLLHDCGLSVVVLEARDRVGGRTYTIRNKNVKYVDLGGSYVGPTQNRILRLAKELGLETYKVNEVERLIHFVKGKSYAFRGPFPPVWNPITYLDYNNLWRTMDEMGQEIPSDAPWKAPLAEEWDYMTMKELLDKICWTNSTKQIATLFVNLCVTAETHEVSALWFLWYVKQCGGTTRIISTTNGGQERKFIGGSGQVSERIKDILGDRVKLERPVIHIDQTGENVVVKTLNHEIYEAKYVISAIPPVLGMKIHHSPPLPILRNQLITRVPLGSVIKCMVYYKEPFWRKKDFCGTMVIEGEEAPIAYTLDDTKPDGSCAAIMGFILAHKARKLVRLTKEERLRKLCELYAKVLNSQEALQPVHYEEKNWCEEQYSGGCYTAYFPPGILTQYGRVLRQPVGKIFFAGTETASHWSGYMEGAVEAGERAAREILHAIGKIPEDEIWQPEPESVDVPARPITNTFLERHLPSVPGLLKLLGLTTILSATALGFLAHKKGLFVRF
Procedure, shortened: (§1)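 Rat brain mitochondrial homogenates, with protein measured by Bradford. Fractions were preincubated for 5 min at 37 °C with 250 nM selegiline (MAO-A assay) or 250 nM clorgyline (MAO-B assay). Compounds were added in DMSO, followed 5 min later by kynuramine at its KM for each isoform. Incubation ran 30 min at 37 °C and was stopped with trichloroacetic acid, then centrifuged. 4-Hydroxyquinoline was read at 314 nm, or by fluorescence (ex 315/em 380 nm) if compounds interfered.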

[3] = molecular target: T2, Amine oxidase [flavin-containing] A (Rattus norvegicus, UniProt P21396); experiment: Binding affinity to MAOA imidazoline binding site in rat brain mitochondrial homogenate assessed as 4-hydroxyquinoline production by spectrophotometry; format: tissue-based; procedure, shortened: as §1
T2 sequence (P21396 whole entry): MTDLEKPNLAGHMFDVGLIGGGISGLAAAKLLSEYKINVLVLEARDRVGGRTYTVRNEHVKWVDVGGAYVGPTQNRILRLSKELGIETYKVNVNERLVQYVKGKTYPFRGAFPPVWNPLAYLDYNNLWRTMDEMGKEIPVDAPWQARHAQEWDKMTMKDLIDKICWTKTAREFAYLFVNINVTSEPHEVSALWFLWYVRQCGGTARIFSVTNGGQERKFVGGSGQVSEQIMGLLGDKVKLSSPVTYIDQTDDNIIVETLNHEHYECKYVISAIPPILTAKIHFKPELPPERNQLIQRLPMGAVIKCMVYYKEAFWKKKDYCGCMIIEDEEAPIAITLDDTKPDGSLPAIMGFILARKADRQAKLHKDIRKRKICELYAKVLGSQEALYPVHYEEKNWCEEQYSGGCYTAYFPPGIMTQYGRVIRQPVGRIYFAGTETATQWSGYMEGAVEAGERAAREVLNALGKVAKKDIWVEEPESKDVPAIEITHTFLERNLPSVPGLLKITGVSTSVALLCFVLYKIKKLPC

Rattus norvegicus [4] = species on record: Rattus norvegicus; experiment: Selectivity index, ratio of Ki rat for MAOB to Ki for rat MAOA

Ratio Ki (Rattus norvegicus [1]) | Ki [2] [µM] | Ki [3] [µM] | IC50 [2] [µM] | IC50 [3] [µM] | Ratio Ki (Rattus norvegicus [4]) | Structure (SMILES)
7.79 | 13.1 | 102 |  |  |  | Cc1ccc(C2=NCCN2)cc1
0.48 | 32.7 | 15.8 |  |  |  | COc1ccc(C2=NCCN2)cc1
31.1 | 5.35 | 166 |  |  |  | Clc1ccc(C2=NCCN2)cc1
0.013 | 1000 | 13.6 |  |  | 73 | COc1ccc(C2=NCCN2)cc1OC
0.114 | 1000 | 114 |  |  |  | COc1cc(C2=NCCN2)cc(OC)c1OC

Further lines, the molecule ahead of its results:

Structure (SMILES) | Ratio Ki (Rattus norvegicus [1]) | Ki [2] [µM] | Ki [3] [µM] | IC50 [2] [µM] | IC50 [3] [µM] | Ratio Ki (Rattus norvegicus [4])
c1ccc(C2=NCCN2)nc1 | > 39.5 | 25.3 | > 1000 |  |  | 
c1ccc(C2=NCCN2)cc1 | 1.35 | 21.3 | 28.8 |  |  | 
c1ccc2cc(C3=NCCN3)ccc2c1 [BENAZOLINE] | 9.32 | 1.49 | 13.9 |  |  | 
c1ccc2nc(C3=NCCN3)ccc2c1 | 0.91 | 5.32 | 4.86 | 13.3 | 12.7 | 
O=[N+]([O-])c1ccc(C2=NCCN2)cc1 | < 0.181 | > 1000 | 181 |  |  | 
Clc1ccc(C2=NCCN2)c(Cl)c1 | 10.5 | 3.98 | 28.8 |  |  | 
O=C(Oc1ccc(C2=NCCN2)cc1)c1ccccc1 | 9.27 | 1.38 | 12.8 |  |  | 
Clc1ccccc1C1=NCCN1 | > 40.7 | 24.6 | > 1000 |  |  | 
c1ccc2oc(C3=NCCN3)cc2c1 |  | 3.63 | 24.9 | 9.1 | 65 | 
O=[N+]([O-])c1cccc(C2=NCCN2)c1 | > 51.9 | 19.3 | > 1000 |  |  | 
c1coc(C2=NCCN2)c1 |  | > 1000 | > 1000 |  |  | 
